Laboratory results as given in article PMC4443790 (Neuron, 2015).
“Also recorded” adds a separate entry of the source.

How the values were obtained:
[1] = target: mGlu5 in rat cortical astrocytes (Rattus norvegicus, UniProt P31424); test: Glutamate-induced calcium mobilization in cultured rat cortical astrocytes; type: cell-based
rats [2] = test: Behavioral convulsions, modified Racine scale; type: in vivo; conditions: rat
rats [3] = test: Fluoro-Jade C staining of rat brain; type: in vivo
rats [4] = test: Amphetamine-induced hyperlocomotion; type: in vivo, rat
[5] = Brain distribution in vivo after oral administration; conditions: rat, 1.5 hr after single p.o. 3, 10, 30, 100 mg/kg
rats [6] = test: Sleep-wake electroencephalography; type: in vivo; conditions: rat, p.o., 10 mg/kg
[7] = system: EPSCNMDA/EPSCAMPA at SC-CA1 synapses; conditions: 10 μM
[8] = system: NMDAR-fEPSP at SC-CA1 synapse; test: NMDAR-mediated fEPSPs at the SC-CA1 synapse; design: species or system rat
[9] = system: NMDAR currents in hippocampal CA1 pyramidal cells; test: Whole-cell recordings of NMDA-evoked currents/responses in CA1 pyramidal cells; design: species or system rat; conditions: for effect on NMDA-evoked currents when added alone / effect on NMDAR currents in the presence of 3 μM DHPG: 5PAM523 20 μM, VU0409551 10 μM
male Lister-hooded rats = test: Delayed non-matching to position; type: in vivo; conditions: Lister-hooded rat, 10-60 mg/kg
Outline: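 Male Lister-hooded rats (350-450 g), trained to stable accurate performance, received vehicle or test compound (10-60 mg/kg) 60 min before testing. Delays were 1, 10, 20 and 30 sec, with 15 trials each (60 total) and a 45 min maximum per session. Read-outs were proportion of correct responses per delay and trials initiated.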

rats [10] = test: Novel object recognition; type: in vivo; conditions: rat, 1-10 mg/kg, 30 min prior to exposure; significant at 3 and 10 mg/kg
[11] = Biotransformation in rat hepatocytes; type: in vitro ADME; conditions: multiple oxidative pathways
[12] = Satellite PK for Fluoro-Jade studies, repeat oral dosing; type: in vivo; conditions: rat, 120 mg/kg p.o. once-daily for 4 days, 75% PEG 400 in water
Outline: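 Non-fasted male Sprague Dawley rats received 120 mg/kg orally once daily for 4 days in aqueous PEG 400 vehicle. Serial blood samples were taken at 3, 7 and 24 hr post-dose on day 1 and day 4. Plasma concentrations were quantified by LC-MS/MS.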

[13] = Rat pharmacokinetics, single oral administration; type: in vivo; conditions: p.o., 3 mg/kg
mGlu1,2,3,4,6,7,8 = test: mGlu subtype selectivity screening; type: cell-based, rat; conditions: 10 μM; shift of agonist concentration response curve
Outline: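 Selectivity across mGlu subtypes: mGlu1 was tested by calcium flux in HEK293 cells stably expressing rat mGlu1. mGlu2, 3, 4, 6, 7 and 8 were each tested by thallium flux through GIRK channels in HEK-293-GIRK cells expressing that subtype.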

[14] = Rat pharmacokinetics, single intravenous administration; type: in vivo; conditions: i.v., 2.5 mg/kg
rat mGlu5 [15] = target: T1, rat mGlu5 (Rattus norvegicus, UniProt P31424); test: mGlu5-mediated ERK1/2 phosphorylation; type: cell-based
T1 sequence (P31424 21-1203): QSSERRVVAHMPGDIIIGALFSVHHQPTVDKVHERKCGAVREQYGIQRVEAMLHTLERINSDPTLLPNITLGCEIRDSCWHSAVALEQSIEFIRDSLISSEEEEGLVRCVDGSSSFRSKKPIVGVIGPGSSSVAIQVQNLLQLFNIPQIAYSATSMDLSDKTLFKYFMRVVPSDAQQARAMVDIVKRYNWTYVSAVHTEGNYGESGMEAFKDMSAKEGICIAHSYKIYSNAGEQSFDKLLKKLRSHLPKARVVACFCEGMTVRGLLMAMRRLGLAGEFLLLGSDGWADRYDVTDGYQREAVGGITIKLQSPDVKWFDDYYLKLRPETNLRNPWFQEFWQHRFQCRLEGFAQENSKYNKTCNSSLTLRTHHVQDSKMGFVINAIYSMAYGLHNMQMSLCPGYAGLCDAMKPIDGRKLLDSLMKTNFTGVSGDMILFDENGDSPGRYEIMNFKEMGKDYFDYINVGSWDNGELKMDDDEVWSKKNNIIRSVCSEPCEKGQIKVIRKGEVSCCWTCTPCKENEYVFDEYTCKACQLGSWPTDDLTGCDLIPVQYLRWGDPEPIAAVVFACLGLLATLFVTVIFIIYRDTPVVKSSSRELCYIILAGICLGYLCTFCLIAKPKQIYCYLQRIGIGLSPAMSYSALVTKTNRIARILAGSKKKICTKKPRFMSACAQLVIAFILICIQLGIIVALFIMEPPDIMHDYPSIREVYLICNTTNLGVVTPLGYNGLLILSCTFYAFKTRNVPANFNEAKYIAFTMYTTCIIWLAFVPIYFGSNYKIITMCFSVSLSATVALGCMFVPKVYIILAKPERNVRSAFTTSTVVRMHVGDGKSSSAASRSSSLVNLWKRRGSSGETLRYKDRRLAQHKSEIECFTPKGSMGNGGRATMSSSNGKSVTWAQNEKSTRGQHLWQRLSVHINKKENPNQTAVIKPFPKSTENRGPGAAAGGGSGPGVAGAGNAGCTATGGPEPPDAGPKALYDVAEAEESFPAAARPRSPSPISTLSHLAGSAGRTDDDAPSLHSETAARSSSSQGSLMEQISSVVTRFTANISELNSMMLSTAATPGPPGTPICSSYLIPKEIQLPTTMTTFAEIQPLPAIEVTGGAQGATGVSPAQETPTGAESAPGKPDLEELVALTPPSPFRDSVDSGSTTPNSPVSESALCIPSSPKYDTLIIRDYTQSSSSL
Outline: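 HEK293A cells stably expressing rat mGlu5 were used. Phosphorylated ERK1/2 was measured with an ALPHAScreen-based ERK Surefire assay, both with glutamate added and without added glutamate.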

rats [16] = test: MK-801-induced hyperlocomotion; type: in vivo; conditions: rat, p.o.
Outline: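 Male Sprague Dawley rats in an open-field photobeam chamber received vehicle or test compound (10-100 mg/kg, oral, 20% β-cyclodextrin, 3 ml/kg) at t = 30, then MK-801 (0.2 mg/kg s.c. in saline) at t = 60 min. Activity was recorded 60 min more as beam breaks per 5-min bin. AUC from 60 to 120 min gave total ambulations; percent reversal was normalised to vehicle + MK-801; n = 10-12.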

[17] = In vitro fraction unbound in rat brain; type: in vitro ADME
[18] = system: hippocampal Schaffer collateral-CA1 (SC-CA1) synapse; test: DHPG-induced LTD, fEPSP recordings at hippocampal SC-CA1 synapse; design: species or system rat; conditions: for fEPSP slope, % of baseline: measured 55 min after washout
α2A adrenergic receptors = target: T2, α2A adrenergic receptors (Homo sapiens, UniProt P08913); test: Radioligand competition binding assay; conditions: read-out: IC50 at α2A adrenergic receptors
T2 sequence (P08913 1-465): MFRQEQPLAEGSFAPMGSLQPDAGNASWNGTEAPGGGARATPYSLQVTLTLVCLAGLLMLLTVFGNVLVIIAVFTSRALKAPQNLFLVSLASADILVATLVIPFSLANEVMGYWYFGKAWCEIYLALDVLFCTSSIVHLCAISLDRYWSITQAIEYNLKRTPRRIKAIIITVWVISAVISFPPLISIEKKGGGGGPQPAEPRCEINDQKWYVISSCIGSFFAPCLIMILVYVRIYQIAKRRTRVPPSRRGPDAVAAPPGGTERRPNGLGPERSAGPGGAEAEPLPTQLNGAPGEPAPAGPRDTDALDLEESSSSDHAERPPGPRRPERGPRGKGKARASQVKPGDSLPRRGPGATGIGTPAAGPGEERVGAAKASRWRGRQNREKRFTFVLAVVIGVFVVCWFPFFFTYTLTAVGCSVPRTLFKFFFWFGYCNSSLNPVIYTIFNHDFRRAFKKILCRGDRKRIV

rats [19] = test: Contextual fear conditioning; type: in vivo; conditions: rat, 0.3 - 10 mg/kg, 30 min pretreatment prior to conditioning
Outline: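 Male Sprague Dawley rats (275-300 g) were dosed orally in 20% β-cyclodextrin (3 ml/kg) 30 min before conditioning. In a chamber scented with 10% vanilla extract, they had 2 min habituation, then one 1 s, 0.5 mA shock-context pairing, and returned home after 45 sec. 24 hr later, freezing was scored blind over 2 min 45 sec in the same context without shock or drug.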

[20] = In vitro fraction unbound in rat plasma; type: in vitro ADME
rat mGlu5 [21] = target: T1, rat mGlu5; test: Intracellular Ca2+ mobilization in HEK293A cells stably expressing rat mGlu5; type: cell-based; conditions: calcium mobilization
Outline: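 Stably transfected HEK293A cells expressing rat mGlu5. Test compound added first (30 μM in representative traces), then EC20 and EC80 concentrations of glutamate added in sequence; intracellular calcium mobilization traces recorded.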

rats [22] = test: Amphetamine-induced disruption of prepulse inhibition; type: in vivo; conditions: rat, 56.6 and 100 mg/kg, 30 min pretreatment
[23] = system: 66 other receptors and ion channels; test: Radioligand competition binding panel; conditions: 10 μM
[24] = system: hippocampal SC-CA1 synapse; test: Theta burst stimulation-induced LTP at the SC-CA1 synapse; design: species or system rat; conditions: 1 μM VU0092273 for 20 min then threshold TBS, 35 min after stimulation
Outline: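 Threshold LTP was induced with one theta-burst train: nine bursts of four pulses at 100 Hz, 230 ms interburst interval. fEPSP slope was quantified 35 min after TBS.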

[25] = operational model of allosterism, pERK1/2
[26] = rat, 3-100 mg/kg, 30 min pretreatment, amphetamine 1 mg/kg s.c.

mGlu5 in rat cortical astrocytes, sequence (P31424 21-1203): as the sequence (P31424 21-1203) above

## Cc1cccc(C#Cc2ccccc2)n1 [MPEP, 2-methyl-6-(phenylethynyl)-pyridine, reference compound]
[1]; MPEP 10 μM
  effect on VU0409551 potentiation of glutamate-induced calcium mobilization: blocked

## C[C@@H](NC(=O)c1ccc(C#Cc2cccc(F)c2)cn1)C(C)(C)O [VU0424465, reference compound]
Rats [2]; VU0424465 3 mg/kg
  behavioral convulsions (Racine scale): induced behavioral convulsions
Rats [3]; rat, single dose 3 mg/kg i.p., 24 hr after dose
  FJC-positive neurons in the auditory cortex and adjacent cortical regions: induced cell death

## Cc1nc(C#Cc2cccnc2)cs1 [MTEP, reference compound]
Rats [4]; data not shown
  effect on reversal of AHL by VU0409551: blocked

## O=C(c1ccc(F)cc1)N1CCc2nc(COc3ccccc3)oc2C1 [VU0409551]
[5]
  brain to plasma Kp: 2.3
  unbound brain to plasma Kp (Kp,uu): 1.3
Rats [6]
  duration of decreased time asleep post-administration: 2 h
[7]
  effect on EPSCNMDA/EPSCAMPA ratio when applied alone: had no effects
[8]
  effect on NMDAR-fEPSP slope: had no effect
[9]; current clamp
  effect on 3 μM DHPG-induced depolarization or increase in NMDAR response: did not potentiate
  effect on NMDA-evoked responses when applied alone: had no effect
[9]; voltage clamp
  effect on NMDA-evoked currents when added alone: had no effect
  effect on NMDAR currents in the presence of 3 μM DHPG: had no effect
Male Lister-hooded rats; 60 min pretreatment
  total number of trials initiated: no change
Male Lister-hooded rats; 60 min pretreatment (60 mg/kg)
  proportion of correct responses at a 10 and 20 sec delay: increased
Rats [10]
  recognition memory in the novel object recognition task: dose-dependent increase
Rats [2]; repeated once-daily 450 mg/kg over 14 days, data not shown
  behavioral convulsions: did not induce behavioral convulsions
[11]
  turnover in rat hepatocytes: moderate turnover
[12]
  AUC0-last day 1: 96 µM·h
  AUC0-last day 4: 95 µM·h
[13]
  area-under-the-curve from 0-last (AUC0-last): 2.9 µM·h
  oral bioavailability (%F): 63%
mGlu1,2,3,4,6,7,8
  effect at the other mGlu receptor subtypes: no effect; also recorded: did not shift the agonist concentration response curve
[14]
  clearance from plasma (CLp): 33 mL/min/kg
  half-life (t1/2): 3.9 h
  volume of distribution at steady-state (Vss): 9.6 L/kg
Rat mGlu5 [15]; absence of added glutamate
  pERK1/2 agonist activity: increased pERK1/2 in the absence of added glutamate; also recorded: robust agonist activity
Rat mGlu5 [15]; mGlu5-expressing cells
  glutamate-induced phosphorylation of ERK1/2: potentiated
Rat mGlu5 [15]; [25]
  agonist efficacy τB: 1.04
  cooperativity β with glutamate: 1.43
Rats [16]; 10-100 mg/kg, 30 min pretreatment, MK-801 0.2 mg/kg s.c.
  minimal effective dose (MED), reversal of MK-801-induced hyperlocomotion: 10 mg/kg
Rats [16]; highest dose 100 mg/kg
  maximum reversal of MK-801-induced hyperlocomotion: 49.7%
[17]; from in vitro fup and fubr
  brain to plasma partition coefficient (Kp) at unrestricted equilibrium ([fup]/[fubr]): 1.8
[17]; in vitro
  fraction unbound in rat brain (fubr): 0.04
[18]; 10 μM VU0409551 plus 25 μM DHPG
  fEPSP slope, % of baseline: 43.7% ± 4.6%
[18]; VU0409551 alone, transient, returned to baseline within 10 min of washout
  effect on fEPSP slope when applied alone: slight depression in the fEPSP slope
α2A adrenergic receptors
  IC50: 8.9 µM
[1]; cultured rat cortical astrocytes
  intrinsic agonist activity: no intrinsic agonist activity
[1]; rat cortical astrocytes
  maximum glutamate response: 79.5%
Rats [19]
  acquisition of fear memory assessed 24 hr later: significantly enhanced
Rats [3]; 360 mg/kg, once daily for 1 month, unpublished findings
  FJC staining: can induce FJC staining
Rats [3]; rat, 120 mg/kg p.o. daily for four consecutive days, 24 hr after last dose
  FJC staining: did not induce
Rats [4]; rat, 3-100 mg/kg
  maximum reversal of amphetamine-induced hyperlocomotion: 78.1%
Rats [4]; [26]
  ED50, reversal of amphetamine-induced hyperlocomotion: 5.9 mg/kg
  MED, reversal of amphetamine-induced hyperlocomotion: 3 mg/kg
Rats [4]; read-out: in vivo EC50 for reversal of AHL, terminal (1.5 hr) unbound brain concentration, individual animal concentration-efficacy data from all dose groups
  EC50: 0.097 µM
Rats [4]; unbound brain concentration-efficacy analysis
  Emax for reversal of AHL: 82%
[20]
  fraction unbound in rat plasma (fup): 0.07
Rat mGlu5 [21]
  intrinsic agonist activity: did not possess intrinsic agonist activity
Rats [22]
  amphetamine-induced disruptions in PPI: reversed
[23]
  activity at 66 other receptors and ion channels: no activity

## O=C(c1ccc(C#Cc2ccccc2)cc1)N1CCC(O)CC1 [VU0092273]
[24]
  effect on fEPSP slope in response to threshold TBS: significant potentiation

## C[C@@H]1CC[C@H](c2noc(-c3ccc(F)cn3)n2)CN1C(=O)c1ccc(F)cc1 [5PAM523, reference compound]
[9]; voltage clamp
  effect on NMDA-evoked currents when added alone: had no effect
  effect on NMDAR currents in the presence of 3 μM DHPG: potentiated
Rats [2]; 5PAM523 56.6 mg/kg
  behavioral convulsions (Racine scale): induced behavioral convulsions

## N[C@H](C(=O)O)c1cc(O)cc(O)c1 [DHPG, reference compound]
[9]; voltage clamp, DHPG at different concentrations
  effect of DHPG on inward currents evoked by NMDA: concentration-dependent increase in inward currents
[18]; 25 μM DHPG for 10 min
  fEPSP slope, % of baseline: 78.9% ± 5.7%
[18]; 75 μM DHPG for 10 min
  fEPSP slope, % of baseline: 54.9% ± 5.3%
